Screening data from PubChem BioAssay.
Most compounds without a hit are left out; they make up all but 1.9% or so of the library.
Jurkat NFkB inh – inhibitors of induced NF-kB luciferase reporter, primary screen, TCR NF-kB activation inhibitor project, cell-based, luminescence, uHTS | inhibition, % at 4 µM | Jurkat, PMA/ionomycin-induced NF-kB luciferase reporter | AID 435003, 2010 | 330,000 compounds, 0.53% hits; in the data active = inhibition above about 50%
aSyn UTR inh – MLPCN primary screen, SNCA 5' untranslated region; alpha-synuclein 5'UTR reporter, inhibitor activity; inhibition, % (tested at 7.5 µM); 300,000 compounds, 0.82% hits; AID 1813, 2009; in the data active = inhibition above about 60%; inconclusive = no clear call, values can overlap the other calls;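 also: H4 neuroglioblastoma cells stably carrying SNCA 5'UTR luciferase fusion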
APP transl inh – inhibitors of APP translation via 5'UTR reporter, primary screen, APP 5'UTR luciferase, SH-SY5Y cells; SH-SY5Y APP 5'UTR-luciferase reporter, luminescence; inhibition, % at 2 µM; 190,000 compounds, 0.82% hits; AID 1285, 2008;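 active = inhibition above a set limit, derived from the sample mean plus 3 SD, cut at about 45% in these data; inconclusive = one replicate passes the limit while the other fails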
697 NFkB inh – inhibitors of PMA/ionomycin-induced NF-kB reporter, 697 cells, primary screen, B-cell NF-kB inhibitor project, cell-based, luminescence, uHTS | 697 B-cell NF-kB luciferase reporter, 16 h | inhibition, % at 4 µM | AID 435022, 2010 | 330,000 compounds, 0.33% hits; in the data active = inhibition above about 35%
Lipid droplet – inhibitors of hepatocyte lipid droplet formation, primary screen, imaging, high-throughput imaging, BODIPY stain | AML12 mouse hepatocytes, oleate lipid droplets | inhibition, % at 6.5 µM | 240,000 compounds, 0.4% hits | AID 1656, 2009;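 active = lipid droplet intensity inhibited by at least 50%, with more than 500 cells counted; inconclusive = wells with under 300 cells, treated as cytotoxic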
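Test system: AML12 hepatocytes (mouse); reagent: oleate loading, 100 µM; dosing: one dose, 6.5 µM compound; incubation: overnight exposure; signal: fluorescence imaging, 20x objective, two fields per well; read-out basis: % inhibition of corrected integrated BODIPY droplet signal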
H9c2 TAG inh – inhibitors of triacylglycerol accumulation, primary screen, cell-based, uHTS, fluorescence, H9c2 | H9c2 cells, Nile Red lipid (TAG) fluorescence; cells loaded with 200 µM oleic acid | inhibition, % at 12.5 µM | 230,000 compounds, 0.66% hits | AID 651582, 2012;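 active = pattern-corrected inhibition of lipid staining of at least 50% with the nuclear-stain viability signal not falling by more than 50%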
Hits are given with their value; . = inactive; ? = inconclusive; / = no result given.

SMILES	Jurkat NFkB inh	aSyn UTR inh	APP transl inh	697 NFkB inh	Lipid droplet	H9c2 TAG inh
COC(=O)c1cc(C(=O)N2CCN(c3cccc(C)c3C)CC2)cc([N+](=O)[O-])c1	.	78	77	.	.	.
O=C(CNC(=O)c1cc2ccccc2o1)NCc1cccs1	.	/	.	.	.	.
CC1(C)CC(=O)C(CC(=O)c2ccccc2)=C(NN=C(N)N)C1	/	/	/	/	/	.
CCCCCn1c(Sc2ncccn2)nc2c1c(=O)[nH]c(=O)n2C	.	.	64.0	.	.	.
COc1ccc(NC(=O)c2cc(-c3ccccc3OC)on2)cc1	/	.	74	/	/	/
CCOC(=O)N1CCN(S(=O)(=O)c2ccc(C(=O)N(CCN(C)C)c3nc4ccc(Cl)cc4s3)cc2)CC1	.	.	/	.	.	.
CCN=C1S/C(=C\c2cn(CC(=O)NCc3ccco3)c3ccccc23)C(=O)N1CC	.	65	/	.	.	/
c1ccc(C(CN2CCOCC2)c2ccccc2)cc1	.	.	.	.	/	/
COc1ccc2c(c1)sc(N)[n+]2Cc1cc(C)cc2cccnc12	/	114	95	/	.	/
CCCOc1ccc(C(=O)C(CN2CCCC2)c2ccccc2)cc1 (stereo unspecified)	/	.	92	/	.	/
O=C(CNC(=O)c1ccccc1Br)N/N=C/c1cc(Br)ccc1O	.	69.6	.	.	.	/
O=C(CCl)Nc1cccc(S(=O)(=O)NC2=NCCCCC2)c1	.	/	/	.	/	57
O=C(OCn1ncc(Br)c(Br)c1=O)c1ccc(F)cc1	.	64	96	.	.	.
CC(=O)c1cccc(NC(=O)C23CC4CC(C2)CC(n2cncn2)(C4)C3)c1	.	.	.	.	.	/
O=C(/C=C/Nc1cccc(O)c1)c1ccccc1	.	.	.	.	/	/
CC(=O)N1CCN(CC(=O)Nc2ccccc2Sc2ccc(Cl)cc2)CC1	.	.	.	.	.	/
CCn1c2ccccc2c2cc(NC(=O)CSc3nnc(-c4ccccc4)o3)ccc21	.	.	58	.	.	.
CC1=C(C(=O)Nc2ccc(C(=O)NC(C)c3ccccc3)cc2)SCCO1 (stereo unspecified)	.	.	/	.	.	.
COc1cc(C2NC(=O)NC(c3ccccc3)=C2C(C)=O)ccc1OCC(=O)O (stereo unspecified)	.	.	.	.	.	/
Cc1onc(-c2c(Cl)cccc2Cl)c1C(=O)N/N=C(\N)COc1ccc(Cl)cc1	.	89	.	.	.	.
O=C(N/N=C\c1ccc(Cl)s1)c1ccc(Cn2cccn2)o1	.	.	.	.	.	/
CCOC(=O)c1cnc(-n2nc(C)cc2C)nc1NNc1nc(-c2ccccc2)cc(-c2ccccc2)n1	.	82	.	.	.	/
CCc1nnc(NC(=O)[C@@H](NS(=O)(=O)c2ccc3c(c2)OCCO3)C(C)C)s1	/	/	/	/	/	.
COc1cc(O)c(C=Nc2ccccc2NS(=O)(=O)c2ccc(C)cc2)c(OC)c1	/	/	/	/	/	.
Cc1ccc(C)c(NC(=S)NCc2ccc3[nH]c4c(c3c2)CCCC4)c1	.	.	47	.	.	.
SMILES	Jurkat NFkB inh	aSyn UTR inh	APP transl inh	697 NFkB inh	Lipid droplet	H9c2 TAG inh
O=C(Nc1ccc2c(c1)OCO2)c1ccc2c(c1)OCO2	.	.	.	.	.	/
CCCCc1c(C)c(C#N)c2nc3ccccc3n2c1Cl	/	109	82	/	.	/
CCCCN1C(=N)N([C@@H](CCC)CN2CCC[C@H]2CN2C(N)=NC[C@H]2C(C)C)C[C@H]1[C@H](C)CC	.	/	/	.	/	.
Cc1ccccc1NC(=O)N1CCN(S(=O)(=O)c2ccccc2)CC1	.	.	.	.	.	.
COc1ccccc1N1CCN(Cc2ccc(O)c3ncccc23)CC1	.	77	90	.	.	/
COc1ccc(/C=N/NS(=O)(=O)c2ccc(C)cc2)cc1OC(=O)c1ccccc1	.	/	.	.	.	.
CCS(=O)(=O)c1ccc(OC)c(N=Nc2ccc(O)c3ncccc23)c1	.	66	67	.	.	.
Nn1cnnc1SCC(=O)Nc1ccc(C2CCCCC2)cc1	.	.	.	.	/	/
CN(C)S(=O)(=O)N(CC(=O)Nc1ccc(F)c(F)c1)c1ccccc1	.	.	59	.	.	/
CN1C(=O)/C(=C/c2cn(CC(=O)NCc3ccco3)c3ccccc23)NC1=S	.	.	.	.	.	/
Cc1ccc(Oc2ccc(-c3nc(N)nc(N)n3)cc2)cc1C	.	.	92	.	.	/
O=C(NCCCN1CCOCC1)C(=O)N/N=C/c1ccccc1	.	.	.	.	.	.
CCOC(=O)N1CCN(S(=O)(=O)c2ccc(C(=O)NNc3nc4ccc(Cl)cc4s3)cc2)CC1	.	67	.	.	.	.
CN(C)S(=O)(=O)c1ccc(C(=O)OCCCN=C2NS(=O)(=O)c3ccccc32)cc1	.	.	45	.	/	.
COc1ccc2c(c1)O[C@@H](c1cccc(C(F)(F)F)c1)[C@H](O)C2=O	.	62	.	.	.	/
COc1ccccc1-n1cnc2cc(NCc3ccccc3O)ccc21	.	.	/	.	.	.
Nc1ccc(-c2nc3ccccc3s2)cn1	.	.	/	.	.	/
O=C(c1ccccc1)C(CCC(CN1CCOCC1)C(=O)c1ccccc1)CN1CCOCC1 (stereo unspecified)	.	.	90	.	/	.
CC(=O)Nc1ccc(S(=O)(=O)NCCC(=O)OC(C)C(=O)NC2(C#N)CCCCC2)cc1 (stereo unspecified)	.	/	/	.	/	.
CCOC(=O)N1CCN(C(=O)C(=O)c2cn(CC(=O)N3CCCCCC3)c3ccccc23)CC1	.	.	/	.	.	.
O=C(CSc1nc2ccccc2n1Cc1ccccc1)N/N=C/c1ccccc1C(=O)O	.	.	/	.	.	.
CCOC(=O)N1CCN(S(=O)(=O)c2ccc(C(=O)NNc3nc4cc(C)cc(C)c4s3)cc2)CC1	.	66	.	.	.	.
CCOC(=O)N1CCN(S(=O)(=O)c2ccc(C(=O)NNc3nc4c(C)cc(C)cc4s3)cc2)CC1	.	71	.	.	.	.
COc1cccc(-c2cn3nc4c(nc3n2)CCCC4)c1	.	104	.	.	/	/
O=C(CCS(=O)(=O)c1ccccc1)Nc1cccc(-c2nc3ccccc3s2)c1	.	.	.	.	.	.
SMILES	Jurkat NFkB inh	aSyn UTR inh	APP transl inh	697 NFkB inh	Lipid droplet	H9c2 TAG inh
CCCSc1nc(SCC(=O)NCc2ccccc2)c2c3c(sc2n1)COC(C)(C)C3	.	.	.	.	/	56
O=S(=O)(Nc1cc(Sc2cccc3cccnc23)c(O)c2ccccc12)c1ccccc1	/	.	75	/	.	/
COc1ccc(-c2cc3nc(CCl)[nH]c(=O)c3s2)cc1	.	71	/	.	.	/
CCc1nnc(NC(=O)CSc2nc3c(cc2C#N)CCC3)s1	.	.	.	.	.	.
C/C(=N\N1CCN(c2ccc(Cl)cc2)CC1)c1cccc([N+](=O)[O-])c1	.	.	.	.	.	/
CCOC(=O)c1c2c(n(-c3ccc(OC)cc3)c1C)C(=O)C(=O)c1ccccc1-2	/	/	/	/	/	71
O=C(CCl)Nc1ccccc1Sc1ccc(Cl)cc1	.	92.6	/	.	.	/
